According to ChEMBL document CHEMBL1275350, “First in class, potent, and orally bioavailable NADPH oxidase isoform 4 (Nox4) inhibitors for the treatment of idiopathic pulmonary fibrosis” (J Med Chem, 2010):

Experiments:
Rattus norvegicus = organism: Rattus norvegicus; test: Inhibition of rat AMPK at 10 uM
[1] = biological target: Phosphatidylinositol 4,5-bisphosphate 3-kinase catalytic subunit gamma isoform (Homo sapiens) (UniProt P48736); test: Inhibition of PI3Kgamma at 10; conditions: concentration not given here
Chain of Phosphatidylinositol 4,5-bisphosphate 3-kinase catalytic subunit gamma isoform (Homo sapiens) (P48736 whole entry, looked up, canonical isoform): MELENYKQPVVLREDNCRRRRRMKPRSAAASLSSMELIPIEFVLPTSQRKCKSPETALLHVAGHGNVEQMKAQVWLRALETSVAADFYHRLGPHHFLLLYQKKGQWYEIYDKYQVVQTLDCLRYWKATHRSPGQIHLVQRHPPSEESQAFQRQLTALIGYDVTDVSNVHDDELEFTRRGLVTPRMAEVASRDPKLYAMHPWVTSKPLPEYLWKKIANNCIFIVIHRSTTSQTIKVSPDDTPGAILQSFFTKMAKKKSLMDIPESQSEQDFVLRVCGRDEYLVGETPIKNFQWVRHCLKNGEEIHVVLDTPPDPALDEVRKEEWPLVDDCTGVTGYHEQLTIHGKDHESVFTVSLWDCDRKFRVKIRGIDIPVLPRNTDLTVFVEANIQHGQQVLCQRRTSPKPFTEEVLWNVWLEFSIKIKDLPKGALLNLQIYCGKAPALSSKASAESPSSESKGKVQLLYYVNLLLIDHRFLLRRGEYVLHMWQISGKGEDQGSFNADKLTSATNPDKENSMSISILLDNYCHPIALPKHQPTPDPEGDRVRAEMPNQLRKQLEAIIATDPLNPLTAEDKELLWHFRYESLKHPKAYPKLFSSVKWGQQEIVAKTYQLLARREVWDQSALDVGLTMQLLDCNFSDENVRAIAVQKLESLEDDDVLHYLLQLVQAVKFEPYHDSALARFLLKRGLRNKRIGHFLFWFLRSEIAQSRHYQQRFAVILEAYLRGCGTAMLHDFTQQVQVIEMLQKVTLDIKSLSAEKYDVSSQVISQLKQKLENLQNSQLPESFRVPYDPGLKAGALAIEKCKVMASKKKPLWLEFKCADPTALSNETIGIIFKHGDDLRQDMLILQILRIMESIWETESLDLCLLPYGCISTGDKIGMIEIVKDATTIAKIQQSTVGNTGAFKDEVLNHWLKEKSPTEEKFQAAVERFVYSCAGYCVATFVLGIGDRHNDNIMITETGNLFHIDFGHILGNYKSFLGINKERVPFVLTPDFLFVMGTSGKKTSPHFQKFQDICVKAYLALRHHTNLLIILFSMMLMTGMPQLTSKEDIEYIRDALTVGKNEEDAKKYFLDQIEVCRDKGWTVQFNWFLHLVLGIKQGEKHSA

Cytochrome P450 2C19 = Cytochrome P450 2C19 (Homo sapiens, UniProt P33261); test: Inhibition of human CYP2C19; format: ADME
Chain of Cytochrome P450 2C19 (P33261 whole entry, canonical isoform): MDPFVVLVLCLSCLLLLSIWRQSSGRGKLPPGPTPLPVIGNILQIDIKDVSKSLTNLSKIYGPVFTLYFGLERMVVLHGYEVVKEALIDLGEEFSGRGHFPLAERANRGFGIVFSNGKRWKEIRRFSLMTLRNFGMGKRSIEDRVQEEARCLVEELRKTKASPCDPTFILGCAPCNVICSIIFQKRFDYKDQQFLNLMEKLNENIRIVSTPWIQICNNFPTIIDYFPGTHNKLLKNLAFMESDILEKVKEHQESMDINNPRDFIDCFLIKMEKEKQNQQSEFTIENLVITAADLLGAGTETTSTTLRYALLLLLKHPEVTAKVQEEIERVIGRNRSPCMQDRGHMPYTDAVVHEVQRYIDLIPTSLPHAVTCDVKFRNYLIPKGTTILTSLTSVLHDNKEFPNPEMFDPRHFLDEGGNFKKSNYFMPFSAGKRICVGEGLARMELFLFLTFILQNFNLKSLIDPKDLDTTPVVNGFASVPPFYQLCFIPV
How it was run: (§1)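 Recombinant human CYP isoforms with isoform-specific probe substrates and NADPH. Compound at 0.1–25 μM, final DMSO 0.3%. Metabolites measured by mass spectrometry, except CYP1A2, which used a fluorescent metabolite. IC50 derived from the decrease in metabolite formation compared with vehicle control.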

[2] = Half life in Sprague-Dawley rat at 5 mg/kg, iv; format: ADME, organism-based; set-up: dose 5 mg/kg, route intravenous; conditions: in vivo
How it was run: (§2)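 Parallel design with six male rats: three given 5 mg/kg iv in EDPW (10% EtOH, 10% DMA, 30% PG, 50% water), three given 10 mg/kg orally in aqueous 0.5% CMC with 0.25% Tween 20. Carotid cannula blood sampled up to 24 h. Plasma levels by LC/MS/MS (LLOQ 1.00 ng/mL). Noncompartmental analysis.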

[3] = biological target: Endothelin-1 receptor (Homo sapiens) (UniProt P25101); test: Inhibition of human ET-A receptor at 10 uM
Chain of Endothelin-1 receptor (Homo sapiens) (P25101 whole entry): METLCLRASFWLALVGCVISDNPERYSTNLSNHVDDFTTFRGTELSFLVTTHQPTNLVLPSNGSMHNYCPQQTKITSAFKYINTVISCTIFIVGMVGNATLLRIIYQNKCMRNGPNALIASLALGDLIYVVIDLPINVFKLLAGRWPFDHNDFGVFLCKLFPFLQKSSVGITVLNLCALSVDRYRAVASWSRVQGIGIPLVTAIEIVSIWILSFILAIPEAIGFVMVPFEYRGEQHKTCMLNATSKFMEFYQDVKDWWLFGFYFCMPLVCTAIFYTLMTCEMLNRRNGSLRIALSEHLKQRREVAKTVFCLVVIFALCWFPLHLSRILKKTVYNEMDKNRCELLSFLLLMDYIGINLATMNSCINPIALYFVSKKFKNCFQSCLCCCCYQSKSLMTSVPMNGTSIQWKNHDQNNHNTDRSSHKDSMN

[4] = Inhibition of potassium channel at 10 uM
[5] = Genotoxicity in Salmonella Typhimurium at 100 uM by mini Ames test; format: toxicity; conditions: salmonella enterica subsp. enterica serovar typhimurium
[6] = Cmax in Sprague-Dawley rat at 5 mg/kg, iv; format: ADME, organism-based; set-up: dose 5 mg/kg, route intravenous; conditions: in vivo; how it was run: as §2
[7] = biological target: Myeloperoxidase (Homo sapiens) (UniProt P05164); test: Inhibition of human myeloperoxidase at 10 uM
Cytochrome P450 2C9 = Cytochrome P450 2C9 (Homo sapiens, UniProt P11712); test: Inhibition of human CYP2C9; format: ADME; how it was run: as §1
Chain of Cytochrome P450 2C9 (P11712 whole entry, canonical isoform): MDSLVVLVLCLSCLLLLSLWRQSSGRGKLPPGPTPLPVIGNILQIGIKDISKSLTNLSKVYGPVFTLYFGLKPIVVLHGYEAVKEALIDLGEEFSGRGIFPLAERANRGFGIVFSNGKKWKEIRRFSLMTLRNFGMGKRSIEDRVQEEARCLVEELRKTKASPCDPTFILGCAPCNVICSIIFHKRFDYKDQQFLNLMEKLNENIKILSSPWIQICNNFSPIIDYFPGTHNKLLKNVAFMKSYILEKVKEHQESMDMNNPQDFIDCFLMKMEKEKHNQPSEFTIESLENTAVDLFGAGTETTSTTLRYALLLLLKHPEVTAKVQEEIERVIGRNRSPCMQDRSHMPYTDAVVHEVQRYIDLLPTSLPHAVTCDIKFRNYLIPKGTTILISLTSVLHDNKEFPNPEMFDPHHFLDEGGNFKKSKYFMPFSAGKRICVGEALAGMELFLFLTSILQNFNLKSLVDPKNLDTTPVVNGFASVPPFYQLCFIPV

[8] = biological target: Phosphatidylinositol 4,5-bisphosphate 3-kinase catalytic subunit alpha isoform (Homo sapiens) (UniProt P42336); test: Inhibition of PI3Kalpha at 10; conditions: concentration not given here
NADPH oxidase 2 = NADPH oxidase 2 (Homo sapiens, UniProt P04839); test: Inhibition of human NOX2 overexpressed in […] cell membrane assessed as ROS production by cell free assay in presence of NADPH
Chain of NADPH oxidase 2 (P04839 whole entry): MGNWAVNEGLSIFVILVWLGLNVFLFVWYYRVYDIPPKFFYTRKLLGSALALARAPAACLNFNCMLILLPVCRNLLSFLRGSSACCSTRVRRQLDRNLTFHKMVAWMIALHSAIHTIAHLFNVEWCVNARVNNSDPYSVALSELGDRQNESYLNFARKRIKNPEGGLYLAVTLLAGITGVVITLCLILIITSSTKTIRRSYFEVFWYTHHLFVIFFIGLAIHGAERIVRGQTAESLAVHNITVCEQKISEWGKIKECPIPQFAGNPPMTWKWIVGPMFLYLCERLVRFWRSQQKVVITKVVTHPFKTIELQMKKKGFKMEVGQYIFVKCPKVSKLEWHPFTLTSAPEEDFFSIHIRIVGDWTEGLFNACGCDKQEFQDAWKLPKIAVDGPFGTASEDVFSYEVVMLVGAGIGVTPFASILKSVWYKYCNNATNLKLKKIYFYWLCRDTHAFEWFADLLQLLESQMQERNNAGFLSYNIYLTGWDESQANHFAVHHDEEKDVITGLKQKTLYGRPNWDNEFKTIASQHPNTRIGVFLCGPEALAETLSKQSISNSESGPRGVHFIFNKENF
How it was run: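 Nox2 source: membranes from human polymorphonuclear cells, sonicated and collected at the 17/40% sucrose interface. ROS read by Amplex Red/HRP in PBS after NADPH addition, with compound at 1 nM–100 μM for 20 min at 37 °C. Background taken without membranes or agonist. Ki via Cheng-Prusoff, mean of ≥3 experiments in triplicate.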

[9] = Cmax in Sprague-Dawley rat at 10 mg/kg, po; format: ADME, organism-based; set-up: dose 10 mg/kg, route oral; conditions: in vivo; how it was run: as §2
NADPH oxidase 4 = biological target: T1, NADPH oxidase 4 (Homo sapiens, UniProt Q9NPH5); test: Inhibition of human NOX4 overexpressed in T-REx-293 cell membrane assessed as ROS production by cell free assay in presence of NADPH; conditions: in the assay text read “T-REx-293 cell membrane” for “human PMN cell membrane”
T1 sequence (Q9NPH5 whole entry): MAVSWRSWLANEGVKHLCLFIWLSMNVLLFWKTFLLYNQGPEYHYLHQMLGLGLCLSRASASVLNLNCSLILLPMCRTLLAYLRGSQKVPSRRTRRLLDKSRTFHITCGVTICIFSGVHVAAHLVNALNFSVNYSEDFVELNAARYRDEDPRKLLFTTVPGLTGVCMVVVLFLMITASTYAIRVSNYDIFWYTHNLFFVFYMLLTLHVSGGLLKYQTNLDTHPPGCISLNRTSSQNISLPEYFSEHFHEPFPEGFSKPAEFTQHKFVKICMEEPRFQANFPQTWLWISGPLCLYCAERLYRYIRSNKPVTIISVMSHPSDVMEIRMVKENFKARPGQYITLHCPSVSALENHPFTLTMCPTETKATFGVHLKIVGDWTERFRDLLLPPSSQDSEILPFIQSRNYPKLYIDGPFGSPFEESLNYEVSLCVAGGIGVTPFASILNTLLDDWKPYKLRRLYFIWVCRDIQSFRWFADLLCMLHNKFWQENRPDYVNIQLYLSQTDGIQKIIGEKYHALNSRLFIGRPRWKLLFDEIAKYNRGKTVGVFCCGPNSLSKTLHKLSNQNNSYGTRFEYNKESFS
How it was run: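 hNOX4 T-REx-293 cells induced with tetracycline (1 μg/mL, 24 h), sonicated in sucrose/NaCl/EGTA PBS buffer pH 7.4, membranes taken from a sucrose gradient. NADPH-triggered ROS measured by Amplex Red/HRP in PBS, with compound at 1 nM–100 μM, 20 min at 37 °C. Ki by Cheng-Prusoff from ≥3 triplicate experiments.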

[10] = Inhibition of chloride channel at 10 uM
Plasma = test: Unbound fraction in Sprague-Dawley rat 50% plasma protein; format: ADME, cell-free
[11] = Permeability across human Caco-2 cell membrane at 10 uM after 2 hrs; format: ADME, cell-based
How it was run: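 Caco-2 monolayers grown 20 days in DMEM, used when TEER >800 Ω·cm2. Dosed at 10 μM final in HBSS pH 6.5 with 1% DMSO, apical-to-basolateral and basolateral-to-apical. Incubated 2 h at 37 °C, both compartments sampled, LC-MS/MS with five-point calibration. Papp = (dQ/dt)/(C0A).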

MAO-B = MAO-B (Homo sapiens, UniProt P27338); test: Inhibition of MAO-B at 10 uM
Chain of MAO-B (P27338 whole entry): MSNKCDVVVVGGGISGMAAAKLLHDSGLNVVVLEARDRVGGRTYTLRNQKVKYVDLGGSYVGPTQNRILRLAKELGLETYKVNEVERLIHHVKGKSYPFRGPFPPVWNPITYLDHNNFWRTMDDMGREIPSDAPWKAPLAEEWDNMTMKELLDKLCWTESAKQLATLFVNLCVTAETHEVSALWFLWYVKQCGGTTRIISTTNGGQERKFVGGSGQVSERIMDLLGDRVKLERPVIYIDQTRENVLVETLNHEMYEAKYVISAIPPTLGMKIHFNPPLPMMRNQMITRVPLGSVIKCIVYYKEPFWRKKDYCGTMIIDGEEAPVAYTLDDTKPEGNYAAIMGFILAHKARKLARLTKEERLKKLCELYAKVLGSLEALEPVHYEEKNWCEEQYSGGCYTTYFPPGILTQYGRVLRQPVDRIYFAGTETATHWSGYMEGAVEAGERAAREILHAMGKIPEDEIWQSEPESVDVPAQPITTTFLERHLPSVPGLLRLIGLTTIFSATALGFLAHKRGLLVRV

[12] = Inhibition of calcium channel at 10 uM
[13] = biological target: Polyunsaturated fatty acid lipoxygenase ALOX12 (Homo sapiens) (UniProt P18054); test: Inhibition of human 12-lipoxygenase at 10 uM
Chain of Polyunsaturated fatty acid lipoxygenase ALOX12 (Homo sapiens) (P18054 whole entry): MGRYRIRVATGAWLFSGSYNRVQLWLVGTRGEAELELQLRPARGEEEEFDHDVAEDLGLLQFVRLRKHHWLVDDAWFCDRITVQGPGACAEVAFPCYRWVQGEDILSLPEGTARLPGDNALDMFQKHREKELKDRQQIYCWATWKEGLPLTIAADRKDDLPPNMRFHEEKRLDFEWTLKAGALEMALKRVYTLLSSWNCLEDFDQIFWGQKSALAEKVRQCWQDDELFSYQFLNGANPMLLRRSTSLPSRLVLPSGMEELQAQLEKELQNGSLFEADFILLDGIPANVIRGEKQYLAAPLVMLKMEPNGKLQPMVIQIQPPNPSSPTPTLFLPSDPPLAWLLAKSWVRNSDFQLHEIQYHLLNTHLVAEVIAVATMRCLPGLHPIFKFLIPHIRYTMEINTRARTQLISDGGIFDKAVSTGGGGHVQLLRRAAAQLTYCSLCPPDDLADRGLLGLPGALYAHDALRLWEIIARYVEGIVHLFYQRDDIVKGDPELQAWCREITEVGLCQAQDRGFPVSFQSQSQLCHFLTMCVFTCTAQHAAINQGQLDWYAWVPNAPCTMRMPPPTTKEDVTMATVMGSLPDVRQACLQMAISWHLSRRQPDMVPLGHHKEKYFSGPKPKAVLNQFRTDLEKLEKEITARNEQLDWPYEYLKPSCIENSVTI

[14] = biological target: Polyunsaturated fatty acid lipoxygenase ALOX15 (Homo sapiens) (UniProt P16050); test: Inhibition of 15-lipoxygenase at 10 uM
[15] = Intrinsic clearance in human liver microsomes assessed as per mg of protein at 0.5 uM; format: ADME, Microsome
How it was run: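 Phase I stability assay in pooled liver microsomes (human: male and female; rat: male Sprague-Dawley). Microsomes at 0.5 mg/mL final in 0.1 M phosphate pH 7.4. Compound 0.5 μM final, 0.25% DMSO. Preincubated at 37 °C, reaction started with 1 mM NADPH. Sampled at 0, 5, 15, 30 and 45 min, with a 45 min minus-NADPH control. Methanol quench with internal standard, LC/MS-MS, intrinsic clearance calculated.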

[16] = Clearance in Sprague-Dawley rat at 5 mg/kg, iv; format: ADME, organism-based; set-up: dose 5 mg/kg, route intravenous; conditions: in vivo; how it was run: as §2
[17] = biological target: Dual specificity mitogen-activated protein kinase kinase 1 (Homo sapiens) (UniProt Q02750); test: Inhibition of human MEK1 at 10 uM
[18] = biological target: Tyrosine-protein phosphatase non-receptor type 1 (Homo sapiens) (UniProt P18031); test: Inhibition of human PTP1B at 10 uM
[19] = biological target: MAP kinase p38 (Homo sapiens) (UniProt O15264+Q15759+Q16539+P53778); test: Inhibition of human p38 MAP kinase at 10 uM; format: protein assay
[20] = biological target: Protein kinase C alpha type (Homo sapiens) (UniProt P17252); test: Inhibition of human PKCalpha at 10 uM

## Cc1c2c(=O)n(-c3ccccc3Cl)[nH]c2cc(=O)n1Cc1ccccn1
Rattus norvegicus
  inhibition: 0%
[1]
  inhibition: 0%
Cytochrome P450 2C19
  IC50: > 25 µM
[2]
  half-life: 218 min
[3]
  inhibition: 0%
[4]
  inhibition: 0%
[5]
  Activity: Non-toxic
[6]
  Cmax: 12100 ng/mL
[7]
  inhibition: 0%
Cytochrome P450 2C9
  IC50: > 25 µM
[8]
  inhibition: 0%
NADPH oxidase 2
  Ki: 1530 nM
[9]
  Cmax: 3150 ng/mL
NADPH oxidase 4
  Ki: 165 nM
[10]
  inhibition: 0%
Plasma
  Fu: 20.5%
[11]
  Papp at 2 h, 10 µM: 21.4 ×10⁻⁶ cm/s
MAO-B
  inhibition at 10 µM: 0%
[12]
  inhibition: 0%
[13]
  inhibition: 2%
[14]
  inhibition: 0%
[15]
  microsomal CLint at 0.5 µM: 24.8 µL/min/mg
[16]
  clearance: 7.83 mL/min/kg
[17]
  inhibition: 0%
[18]
  inhibition: 0%
[19]
  inhibition: 10%
[20]
  inhibition: 0%
